The values below come from ChEMBL document CHEMBL1138136, “Aplysamine-1 and related analogs as histamine H3 receptor antagonists” (Bioorg Med Chem Lett, 2006).

Assay [1] has as its target Histamine H3 receptor (Rattus norvegicus, UniProt Q9QYN8). The experiment in a line: Displacement of N-[3H]methylhistamine from rat histamine H3 receptor in rat cortical hemispheres.
Assay [2] addresses T1, Histamine H3 receptor (Homo sapiens, UniProt Q9Y5N1). The experiment in a line: Displacement of N-[3H]methylhistamine from human histamine H3 receptor expressed in SK-N-MC cells. The assay is classed as cell-based.
The target in assay [3] is T1, Histamine H3 receptor. The experiment in a line: Activity against human histamine H3 receptor by histamine induced inhibition of forskolin stimulated cAMP accumulation in SK-N-MC cells. The assay is classed as functional, cell-based. The settings on record: read-out: pA2 (converted). The method in brief: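 SK-N-MC cells overexpressing human H3 receptor; antagonist-induced rightward shifts of histamine dose–response curves for inhibition of forskolin-stimulated cAMP accumulation measured. pA2 obtained by Schild regression analysis.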
For orientation: Changes in cAMP serve as a functional read-out for many G protein-coupled receptors.

Sequence of Histamine H3 receptor (Rattus norvegicus, UniProt Q9QYN8) (Q9QYN8 whole entry): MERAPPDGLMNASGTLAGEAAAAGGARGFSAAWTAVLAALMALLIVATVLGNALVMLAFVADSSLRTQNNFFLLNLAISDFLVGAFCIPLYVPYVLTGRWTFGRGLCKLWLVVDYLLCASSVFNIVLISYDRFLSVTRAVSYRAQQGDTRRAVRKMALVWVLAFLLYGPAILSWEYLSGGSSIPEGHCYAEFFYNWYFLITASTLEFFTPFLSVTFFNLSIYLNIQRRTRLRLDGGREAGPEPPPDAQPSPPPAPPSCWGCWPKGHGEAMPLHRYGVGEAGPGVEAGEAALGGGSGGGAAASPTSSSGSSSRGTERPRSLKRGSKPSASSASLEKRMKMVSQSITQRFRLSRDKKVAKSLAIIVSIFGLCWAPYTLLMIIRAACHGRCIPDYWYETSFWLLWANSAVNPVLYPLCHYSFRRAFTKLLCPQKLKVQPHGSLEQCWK
T1 sequence (Q9Y5N1 whole entry): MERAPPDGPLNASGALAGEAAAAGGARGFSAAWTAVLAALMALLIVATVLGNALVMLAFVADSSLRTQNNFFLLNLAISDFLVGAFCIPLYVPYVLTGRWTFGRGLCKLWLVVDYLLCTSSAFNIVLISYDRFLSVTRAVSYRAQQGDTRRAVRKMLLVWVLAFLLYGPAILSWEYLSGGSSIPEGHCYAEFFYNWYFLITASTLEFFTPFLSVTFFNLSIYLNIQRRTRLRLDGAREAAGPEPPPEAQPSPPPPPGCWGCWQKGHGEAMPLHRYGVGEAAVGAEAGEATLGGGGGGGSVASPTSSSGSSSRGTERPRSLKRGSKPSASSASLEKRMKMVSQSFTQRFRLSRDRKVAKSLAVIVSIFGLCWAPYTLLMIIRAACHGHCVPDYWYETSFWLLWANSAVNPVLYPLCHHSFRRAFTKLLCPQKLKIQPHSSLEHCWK

For the molecule `CN(C)CCc1ccc(OCCN2CCCCC2)cc1`, the Ki (commonly the dissociation constant of the complex between target and ligand, obtained from inhibition or displacement) in assay [1] stood at 50 nM; in assay [2], 14 nM.
In assay [1], `c1cc(OCCCN2CCCCC2)ccc1CN1CCCCC1` [JNJ-5207852] registered an inhibition constant Ki of 1 nM.
On to `CN(C)CCOc1ccc(CCN(C)C)cc1`, for which the Ki is 345 nM in assay [1] and 40 nM in assay [2].
As for `CN(C)CCCOc1c(Br)cc(CCN(C)C)cc1Br` [APLYSAMINE], the affinity in assay [1], expressed as Ki, was 249 nM.
For `CN(C)CCCOc1c(Br)cc(CN(C)C)cc1Br`, the inhibition constant Ki in assay [1] was determined as 319 nM; in assay [2] it was 36 nM.
As to `Brc1cc(CN2CCCCC2)cc(Br)c1OCCCN1CCCCC1`, the inhibitory constant (Ki) was 57 nM in assay [1] and 8 nM in assay [2]. Further, the Kb in assay [3] was 7.24 nM.
Regarding `CN(C)CCCOc1ccc(CN(C)C)cc1`, the inhibition constant Ki in assay [1] amounted to 255 nM; in assay [2], 18 nM.
For `CCCCN(CCCC)CCCOc1ccc(-c2cn3c(C)cccc3n2)cc1`, the inhibition constant (Ki) in assay [2] was 4000 nM.
On to `CN(C)CCCOc1ccc(CN2CCCCC2)cc1`, for which the Ki was determined as 45 nM in assay [1] and 3 nM in assay [2]. Further, in assay [3], the Kb is 9.33 nM.
In the case of `CN(C)CCc1ccc(OCCCN2CCCCC2)cc1`, the inhibition constant (Ki) in assay [1] worked out at 5 nM; in assay [2], 0.5 nM. Moreover, the Kb in assay [3] is 0.501 nM.
The corresponding values for `CN(C)CCCOc1ccc(CCN(C)C)cc1` are 89 nM, 6 nM and 17 nM.
